From ChEMBL document CHEMBL1765085, “Cytotoxic and apoptosis-inducing activities of triterpene acids from Poria cocos” (J Nat Prod, 2011)
Activity calls are given as the source filed them. The calls are words filed in the database; no cut-off is given here.

Assays:
HL-60 [1] = assay: Induction of apoptosis in human HL60 cells assessed as viable cells at 30 uM after 24 hrs by AnnexinV/propidium iodide staining (Rvb =85.6%); format: functional; details: HL-60, 24 h, read-out: Activity
A549 [2] = assay: Induction of apoptosis in human A549 cells assessed as necrotic cells at 30 uM after 24 hrs by AnnexinV/propidium iodide staining (Rvb =3.4%); format: functional
A549 [3] = assay: Induction of apoptosis in human A549 cells assessed as early apoptotic cells at 30 uM after 48 hrs by AnnexinV/propidium iodide staining (Rvb =4.3%); format: functional
A549 [4] = assay: Cell cycle arrest in human A549 cells assessed as accumulation at Go/G1 phase at 30 uM after 48 hrs by flow cytometry (reference value: 64.3%); format: functional
Method in brief: (§1)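 Cells seeded at 1 × 10^5 per sample for HL60 and 1.5 × 10^5 for A549, then exposed to 30 μM for 0, 24 or 48 h. After a PBS wash, DNA was stained with Nim-DAPI for 10 min at room temperature. Phase distribution was read by flow cytometry, with the sub-G1 (fragmented DNA) fraction taken as the apoptosis index. Values are means of three experiments.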

HL-60 [5] = assay: Cell cycle arrest in human HL60 cells assessed as accumulation at sub-G1 phase at 30 uM after 24 hrs by flow cytometry (reference value: 3.0%); format: functional; method in brief: as §1
OVCAR-3 = assay: Cytotoxicity in human OVCAR3 cells assessed as cell viability after 48 hrs by MTT assay; format: functional, cell-based; details: OVCAR-3, 48 h
Method in brief: (§2)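 Growth conditions: RPMI 1640 for HL60, CRL1579, NIH:OVCAR-3, SK-BR-3, DU145 and PANC-1; D-MEM for A549; MEM for WI-38; all with 10% FBS and antibiotics, 37 °C, 5% CO2. Seeded at 3 × 10^3 cells/well (OVCAR-3 1 × 10^4), then treated 48 h with 10^-4 to 10^-6 M. MTT for 3 h, formazan dissolved in 0.04 M HCl/2-propanol, A570/630. IC50 (50% growth inhibition) from triplicates.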

A549 [6] = assay: Cell cycle arrest in human A549 cells assessed as accumulation at S phase at 30 uM after 24 hrs by flow cytometry (reference value: 27.7%); format: functional; method in brief: as §1
HL-60 [7] = assay: Induction of apoptosis in human HL60 cells assessed as necrotic cells at 30 uM after 24 hrs by AnnexinV/propidium iodide staining (Rvb =2.3%); format: functional
A549 [8] = assay: Induction of apoptosis in human A549 cells assessed as viable cells at 30 uM after 48 hrs by AnnexinV/propidium iodide staining (Rvb =91.2%); format: functional; details: A549, 48 h, read-out: Activity
HL-60 [9] = assay: Induction of apoptosis in human HL60 cells assessed as late apoptotic cells at 30 uM after 24 hrs by AnnexinV/propidium iodide staining (Rvb =3.3%); format: functional
HL-60 [10] = assay: Induction of apoptosis in human HL60 cells assessed as necrotic cells at 30 uM after 48 hrs by AnnexinV/propidium iodide staining (Rvb =2.3%); format: functional
HL-60 [11] = assay: Cell cycle arrest in human HL60 cells assessed as accumulation at S phase at 30 uM after 48 hrs by flow cytometry (reference value: 42.6%); format: functional; method in brief: as §1
HL-60 [12] = assay: Induction of apoptosis in human HL60 cells assessed as early apoptotic cells at 30 uM after 24 hrs by AnnexinV/propidium iodide staining (Rvb =7.6%)
A549 [13] = assay: Induction of apoptosis in human A549 cells assessed as late apoptotic cells at 30 uM after 48 hrs by AnnexinV/propidium iodide staining (Rvb =1.1%); format: functional
HL-60 [14] = assay: Induction of mitochondrial signal transduction pathway-mediated apoptosis in human HL60 cells assessed as decrease in Bcl-2 level at 30 uM after 8 to 24 hrs by Western blot analysis; details: TDE = time-dependent effect
HL-60 [15] = assay: Cell cycle arrest in human HL60 cells assessed as accumulation at Go/G1 phase at 30 uM after 24 hrs by flow cytometry (reference value: 51.4%); format: functional; method in brief: as §1
HL-60 [16] = assay: Induction of mitochondrial signal transduction pathway-mediated apoptosis in human HL60 cells assessed as increase in cleaved caspase-9 level at 30 uM after 8 hrs by Western blot analysis; format: functional, cell-based
Method in brief: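 HL60 cells (1 × 10^6) pre-incubated 24 h, then exposed to 30 μM final for 8 h. Whole-cell lysates in extraction buffer, resolved on 15% SDS-PAGE, blotted to PVDF, probed overnight at 4 °C with anti-caspase-8 or anti-caspase-9 primary antibodies, β-actin as loading reference. Procaspase loss and cleaved caspase bands read.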

WI-38 = assay: Cytotoxicity against human WI38 cells assessed as cell viability after 48 hrs by MTT assay; format: cell-based; details: WI-38, 48 h; method in brief: as §2
A549 [17] = assay: Cell cycle arrest in human A549 cells assessed as accumulation at sub-G1 phase at 30 uM after 48 hrs by flow cytometry (reference value: 3.1%); format: functional; method in brief: as §1
HL-60 [18] = assay: Cell cycle arrest in human HL60 cells assessed as accumulation at sub-G1 phase at 30 uM after 48 hrs by flow cytometry (reference value: 3.0%); format: functional; method in brief: as §1
PANC-1 = assay: Cytotoxicity in human PANC1 cells assessed as cell viability after 48 hrs by MTT assay; format: functional, cell-based; details: PANC-1, 48 h; method in brief: as §2
A549 [19] = assay: Induction of mitochondrial signal transduction pathway-mediated apoptosis in human A549 cells assessed as increase in cleaved caspase-8 level at 30 uM after 24 to 48 hrs by Western blot analysis
A549 [20] = assay: Induction of mitochondrial signal transduction pathway-mediated apoptosis in human A549 cells assessed as increase in cleaved caspase-9 level at 30 uM after 24 to 48 hrs by Western blot analysis

C=C(CC[C@@H](CO)[C@H]1[C@H](O)C[C@@]2(C)C3=CC[C@@H](C(=C)C)[C@](C)(CCCO)C3=CC[C@]12C)C(C)C [PORICOTRIOL A]
viability at 30 µM (HL-60 [1]): 34.8% | Activity (A549 [2]): 4.3% | Activity (A549 [3]): 24.1% | Activity (A549 [4]): 73% | Activity (HL-60 [5]): 35.4% | IC50 (OVCAR-3): 2200 nM | Activity (A549 [6]): 7.8% | Activity (HL-60 [7]): 3.2% | viability at 30 µM (A549 [8]): 49.3% | Activity (HL-60 [9]): 14% | Activity (HL-60 [10]): 2.5% | Activity (HL-60 [11]): 30.5% | Activity (HL-60 [12]): 48.1% | Activity (A549 [13]): 20.2% | Activity (HL-60 [14]): tde | Activity (HL-60 [15]): 62.3% | Activity (HL-60 [16]): Active | IC50 (WI-38): 55.7 µM | Activity (A549 [17]): 17.4% | Activity (HL-60 [18]): 38.7% | IC50 (PANC-1): 26.3 µM | Activity (A549 [19]): inactive | Activity (A549 [20]): inactive
